Results of several laboratories.
Compare with care: the assays were run in different laboratories.
Target: Tyrosine-protein kinase FRK (FRK, Homo sapiens, UniProt P42685)

Cn1cc(-c2cccc(N3CCc4c(sc5c4CC(C)(C)C5)C3=O)c2CO)cc(Nc2ccncn2)c1=O — inhibition (enzyme activity, inhibitor; 1 µM): 9%
N#CC1(c2ccccn2)CCN(Cc2cc(C(=O)O)c(=O)n3ccccc23)CC1 — remaining binding (cell-free assay, competition with immobilised ligand; 1 µM): 100%
COc1cc(Nc2ncc(F)c(Nc3ccc4c(n3)NC(=O)C(C)(C)O4)n2)cc(OC)c1OC — inhibition (binding, competition with immobilised ligand; 10 µM): 96%
O=c1[nH]c2ccccc2n1C1CCN(Cc2ccc(-c3[nH]c4cc5ncnc5cc4nc3-c3ccccc3)cc2)CC1 — remaining signal (cell-free assay; 0.5 µM): 102%
Cn1cncc1[C@](O)(COc1ccc(C#N)cc1-c1ccc(OC(F)(F)F)cc1)c1ccc(C#N)cc1 — remaining binding (cell-free assay, competition with immobilised ligand; 1 µM): 100%
Cn1cc(-c2cc(F)cc(N3CCn4c(cc5c4CCCC5)C3=O)c2CO)cc(Nc2ccc(N3CCN(C4COC4)CC3)cn2)c1=O — inhibition (enzyme activity, inhibitor; 0.1 µM): 15%
Nc1ncc(-c2nc(N3CCOCC3)nc(N3CCOCC3)n2)c(C(F)F)n1 — remaining binding (binding, competition with immobilised ligand; 10 µM): 100%
Cc1nn(C)cc1-c1nc2c(N3CCN(Cc4ccc(Cl)cc4)CC3)c(Cl)cnc2[nH]1 — remaining binding (binding, competition with immobilised ligand; 1 µM): 100%
CC(C)(C)c1cc(C=C(C#N)C#N)cc(Br)c1O — remaining activity (enzyme activity, inhibitor; 0.5 µM): 99.3%
COc1ncccc1-c1cnn2ccc(N3CCN(C(=O)OC(C)C)CC3)nc12 — remaining binding (binding, competition with immobilised ligand; 1 µM): 63%
